Measurements from ChEMBL document CHEMBL1687926, “14-Aminocamptothecins: their synthesis, preclinical activity, and potential use for cancer treatment” (J Med Chem, 2011).
Several values for one entry are separate records, joined by “and”; a condition that tells them apart may be missing. Equal entries are not always repeated.

Experiments:
[1] = Resistance ratio of IC50 for human MES-SA/Dx5 cells overexpressing MDR1 after 72 hrs to IC50 for human MESSA cells after 72 hrs; assay type: functional
In short: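 Cytotoxicity compared in MDR1-overexpressing lines and their parental wild-type lines. 72 h exposure at 37 °C, viability by AlamarBlue, IC₅₀ at 50% growth inhibition. Resistance ratio = IC₅₀ in overexpressing line / IC₅₀ in parental line.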

HT-29 [2] = experiment: Cytotoxicity against human HT-29 cells after 72 hrs by alamar blue assay; assay type: functional, cell-based; conditions: HT-29, 72 h
In short: (§1)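 Cells seeded at 4 × 10³ per well and grown 24 h. Compounds dissolved in DMSO and diluted in medium to final concentrations, then incubated 72 h at 37 °C, 5% CO₂. Viable cells read by AlamarBlue; IC₅₀ taken as the concentration giving 50% growth inhibition.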

[3] = Cytotoxicity against human MESSA cells after 72 hrs by alamar blue assay; assay type: functional, cell-based; conditions: MES-SA; in short: as §1
[4] = Ratio of IC90 for mouse bone marrow cell to IC90 for human bone marrow cell; assay type: ADME, cell-based; conditions: bone marrow cells
In short: (§2)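 CFU-GM colony assay in triplicate at 2 × 10⁴ cells per culture, using thawed normal human bone marrow or fresh mouse femoral marrow. Colonies were scored after 16-18 days. The IC50 or IC90 from each species gave the mouse/human ratio.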

LNCaP = experiment: Cytotoxicity against human LNCAP cells after 72 hrs by alamar blue assay; assay type: functional, cell-based; in short: as §1
NCI-H460 [5] = experiment: Cytotoxicity against human H460 cells after 72 hrs by alamar blue assay in presence of 40 mg/ml HSA; assay type: functional, cell-based; conditions: NCI-H460, 72 h
In short: (§3)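 H460 cells seeded at 4 × 10³ per well and grown 24 h. Compounds then cocultured with cells for 72 h at 37 °C, with or without 40 mg/mL human serum albumin. Viability read by AlamarBlue; IC₅₀ = 50% growth inhibition. Ratio compares the IC₅₀ with HSA to the IC₅₀ without.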

Malme-3M = experiment: Cytotoxicity against human MALME-3M cells after 72 hrs by alamar blue assay; assay type: functional, cell-based; in short: as §1
[6] = Resistance ratio of IC50 for human H69AR cells overexpressing MRP1 after 72 hrs s to IC50 for human H69 cells after 72 hrs
[7] = Cytotoxicity against human bone marrow cell by CFU-GM assay; assay type: cell-based; conditions: for IC50: Homo sapiens, Bone marrow cell; for IC90: human, bone marrow cells
NCI-H69 = experiment: Cytotoxicity against human H69 cells after 72 hrs by alamar blue assay; assay type: functional, cell-based; conditions: NCI-H69, 72 h; in short: as §1
NCI-H460 [8] = experiment: Ratio IC50 for human H460 cells after 72 hrs in presence of 40 mg/ml HSA to IC50 for human H460 cells after 72 hrs; assay type: functional; in short: as §3
IGROV-1 = experiment: Cytotoxicity against human IGROV1 cells after 72 hrs by alamar blue assay; assay type: functional, cell-based; conditions: IGROV-1, 72 h; in short: as §1
[9] = Cytotoxicity against human MES-SA/Dx5 cells overexpressing MDR1 after 72 hrs by alamar blue assay; assay type: functional, cell-based; conditions: MES-SA/Dx5, 72 h; in short: as §1
H69AR = experiment: Cytotoxicity against human H69AR cells overexpressing MRP1 after 72 hrs by alamar blue assay
[10] = Ratio of IC50 for mouse bone marrow cell to IC50 for human bone marrow cell; assay type: cell-based; conditions: bone marrow cells; in short: as §2
DU-145 = experiment: Cytotoxicity against human DU145 cells after 72 hrs by alamar blue assay; assay type: functional, cell-based; conditions: DU-145, 72 h; in short: as §1
PC-3 [11] = experiment: Cytotoxicity against human PC3 cells after 72 hrs by alamar blue assay; assay type: functional, cell-based; conditions: PC-3, 72 h; in short: as §1
[12] = Cytotoxicity against mouse bone marrow cell by CFU-GM assay; assay type: cell-based
In short: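 CFU-GM colony assay on normal human bone marrow (thawed) or mouse femoral marrow (freshly extracted). Human colonies scored after 16-18 days. IC₅₀ taken from triplicate assays.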

NCI-H460 [13] = experiment: Cytotoxicity against human H460 cells after 72 hrs by alamar blue assay; assay type: functional, cell-based; conditions: Homo sapiens, NCI-H460, 72 h; in short: as §1
A-375 = experiment: Cytotoxicity against human A375 cells after 72 hrs by alamar blue assay; assay type: functional, cell-based; conditions: A-375, 72 h; in short: as §1
SK-MEL-2 = experiment: Cytotoxicity against human SK-MEL-2 cells after 72 hrs by alamar blue assay; assay type: functional, cell-based; conditions: SK-MEL-2, 72 h; in short: as §1
PC-3 [14] = experiment: Antitumor activity against human PC3 cells xenografted in nu/nu mouse assessed as tumor growth delay at 2 mg/kg, po QD for 5 days followed by 2days without treatment for 2 weeks; assay type: functional
In short: (§4)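 Nude mice (nu/nu), females, or males for the prostate model, 4-6 weeks old, implanted sc in the flank with tumor cells (H460 at 1 × 10⁶). Groups of 10 were randomized at 100-150 mm³. Dosing was oral gavage in 5% DMSO/5% Tween 80/1% CMC in water, QD 5 days on/2 off per cycle, for 2 cycles (H460, PC-3) or 4 cycles (HT29). Tumor volume (length × width²/2) and body weight were measured twice weekly.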

PC-3 [15] = experiment: Antitumor activity against human PC3 cells xenografted in nu/nu mouse assessed as tumor growth inhibition at 2 mg/kg, po QD for 5 days followed by 2days without treatment for 2 weeks; assay type: functional; design: scale not given: the % may be the effect or the level left; in short: as §4
NCI-H460 [16] = experiment: Antitumor activity against human H460 cells xenografted in nu/nu mouse assessed as tumor growth inhibition at 2 mg/kg, po QD for 5 days followed by 2days without treatment for 2 weeks; assay type: functional; design: scale not given: the % may be the effect or the level left; in short: as §4
HT-29 [17] = experiment: Antitumor activity against human HT-29 cells xenografted in nu/nu mouse assessed as tumor growth delay at 2 mg/kg, po QD for 5 days
Mus musculus [18] = experiment: Toxicity in nu/nu mouse assessed as body weight loss at 2 mg/kg, po QD for 5 days followed by 2 days without treatment for 2 weeks; assay type: organism-based; design: dose 2 mg/kg, route oral; conditions: in vivo; in short: as §4
Mus musculus [19] = experiment: Toxicity in nu/nu mouse assessed as body weight loss at 2 mg/kg, po QD for 5 days followed by 4 days without treatment for 2 weeks; assay type: organism-based; design: dose 2 mg/kg, route oral; conditions: in vivo
NCI-H460 [20] = experiment: Antitumor activity against human H460 cells xenografted in nu/nu mouse assessed as tumor growth delay at 2 mg/kg, po QD for 5 days followed by 2days without treatment for 2 weeks; assay type: functional; in short: as §4
HT-29 [21] = experiment: Antitumor activity against human HT-29 cells xenografted in nu/nu mouse assessed as tumor growth inhibition at 2 mg/kg, po QD for 5 days; design: scale not given: the % may be the effect or the level left

| SMILES | Ratio [1] | IC50 (HT-29 [2]) [µM] | IC50 [3] [µM] | selectivity ratio [4] | IC50 (LNCaP) [µM] | IC50 (NCI-H460 [5]) [µM] | IC50 (Malme-3M) [µM] | Ratio [6] | IC50 [7] [µM] | IC90 [7] [µM] | IC50 (NCI-H69) [µM] | Ratio (NCI-H460 [8]) | IC50 (IGROV-1) [µM] | IC50 [9] [µM] | IC50 (H69AR) [µM] | selectivity ratio [10] | IC50 (DU-145) [µM] | IC50 (PC-3 [11]) [µM] | IC50 [12] [µM] | IC50 (NCI-H460 [13]) [µM] | further results |
| --- | --- | --- | --- | --- | --- | --- | --- | --- | --- | --- | --- | --- | --- | --- | --- | --- | --- | --- | --- | --- | --- |
| CCc1c2c(nc3ccc(OC(=O)N4CCC(N5CCCCC5)CC4)cc13)-c1cc3c(c(=O)n1C2)COC(=O)[C@]3(O)CC [IRINOTECAN] | 2 | 0.22 | 0.01 | 100 | 0.009 | 0.027 | 0.2 | 11 | 0.001 | 0.008 | 0.022 | 2 | 0.03 | 0.022 | 0.25 | 85 | 0.2 | 0.004 | 0.11 | 0.015 | IC50 (A-375): 0.004 µM; IC50 (SK-MEL-2): 0.1 µM |
| CC[C@@]1(O)C(=O)OCc2c1cc1n(c2=O)Cc2cc3c(CN(C)C)c(O)ccc3nc2-1 [TOPOTECAN] | 8 | > 1 | 0.004 | 14 | 0.009 | 0.11 | 1 | >47 | 0.008 | 0.05 | 0.006 | 2 | 0.16 | 0.033 | > 0.3 | 16 | 1 | 0.045 | 0.13 | 0.045 | Time (PC-3 [14]): 21 days; Activity (PC-3 [15]): 79%; Activity (NCI-H460 [16]): 46%; Time (HT-29 [17]): 16 days; Activity (Mus musculus [18]): 9%; Activity (Mus musculus [19]): 0% and 1%; Time (NCI-H460 [20]): 5 days; IC50 (A-375): 0.013 µM; Activity (HT-29 [21]): 70%; IC50 (SK-MEL-2): 0.14 µM |
| CC[C@@]1(O)C(=O)OCc2c1cc1n(c2=O)Cc2cc3ccccc3nc2-1 [CAMPTOTHECIN] | 1 | 0.26 | 0.057 | – | – | > 1 | – | >250 | – | – | 0.001 | >77 | – | 0.052 | > 0.3 | – | – | 0.012 | – | 0.013 | – |
| CCc1c2c(nc3ccccc13)-c1c([N+](=O)[O-])c3c(c(=O)n1C2)COC(=O)[C@]3(O)CC | – | – | – | – | – | – | – | – | – | – | – | – | – | – | – | – | – | – | – | 4.6 | – |
| CC[C@@]1(O)C(=O)OCc2c1c([N+](=O)[O-])c1n(c2=O)Cc2cc3ccccc3nc2-1 | – | – | – | – | – | – | – | – | – | – | – | – | – | – | – | – | – | – | – | 3 | – |
